According to ChEMBL document CHEMBL5107948, “Activity-based protein profiling reveals deubiquitinase and aldehyde dehydrogenase targets of a cyanopyrrolidine probe” (RSC Med Chem, 2021):
Activity calls are given as the source filed them.

Experiments:
[1] = target: 4-trimethylaminobutyraldehyde dehydrogenase (Homo sapiens) (UniProt P49189); test: Binding affinity to ALDH9A1 in human HEK293 cells at 130 to 500 nM in presence of ABP MT16-205 by LFQ-NanoLC-MS/MS analysis; format: cell-based; details: dose 130-500 nM, DDE = dose-dependent effect
Outline: (§1)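 Competition format: HEK293 cells pre-treated 1 h with competitor or DMSO, then exposed to ABP MT16-205. Lysis in PBS/Triton/SDS buffer, AzRB click ligation, NeutrAvidin pulldown, on-bead TCEP/chloroacetamide treatment and overnight tryptic digestion. Label-free LC-MS/MS; two-sample t-test versus control (n=3, permutation FDR 0.01, S0=1).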

[2] = target: 4-trimethylaminobutyraldehyde dehydrogenase (Homo sapiens) (UniProt P49189); test: Inhibition of ALDH9A1 in human HEK293 cells at 130 to 2000 nM in presence of ABP MT16-205 by Competitive pulldown based immunoblotting analysis; format: cell-based; details: dose 130-2000 nM, DDE = dose-dependent effect
Outline: (§2)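 Lysates AzTB-clicked, streptavidin bead pulldown (2 h RT), boiled elution, SDS-PAGE. Target detected by immunoblot: 3% BSA/TBS-T block, primary antibody 1.5 h RT or overnight at 4 °C, HRP secondary, chemiluminescence.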

[3] = target: Ubiquitin carboxyl-terminal hydrolase isozyme L1 (Homo sapiens) (UniProt P09936); test: Inhibition of UCHL1 in human HEK293 cells at 130 to 2000 nM in presence of ABP MT16-205 by Competitive pulldown based immunoblotting analysis; format: cell-based; details: dose 130-2000 nM, DDE = dose-dependent effect; outline: as §2
[4] = target: T1, Glutamine amidotransferase-like class 1 domain-containing protein 3, mitochondrial (Homo sapiens) (UniProt P0DPI2); test: Binding affinity to GATD3A in human HEK293 cells at 130 to 500 nM in presence of ABP MT16-205 by LFQ-NanoLC-MS/MS analysis; format: cell-based; details: dose 130-500 nM, DDE = dose-dependent effect; outline: as §1
T1 sequence (whole entry): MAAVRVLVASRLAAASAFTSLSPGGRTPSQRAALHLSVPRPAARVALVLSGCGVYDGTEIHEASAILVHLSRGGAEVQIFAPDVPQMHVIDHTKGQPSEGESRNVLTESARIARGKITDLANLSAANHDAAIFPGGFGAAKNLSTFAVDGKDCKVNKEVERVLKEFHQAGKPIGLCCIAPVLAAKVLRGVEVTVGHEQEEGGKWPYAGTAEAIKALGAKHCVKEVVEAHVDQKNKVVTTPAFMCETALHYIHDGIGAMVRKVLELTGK

[5] = target: T2, Ubiquitin carboxyl-terminal hydrolase 30 (Homo sapiens) (UniProt Q70CQ3); test: Inhibition of GST-tagged recombinant USP30 (unknown origin) using Ub-Lys-TAMRA as substrate at 1 uM incubated for 30 mins by fluorescence polarization assay
T2 sequence (whole entry): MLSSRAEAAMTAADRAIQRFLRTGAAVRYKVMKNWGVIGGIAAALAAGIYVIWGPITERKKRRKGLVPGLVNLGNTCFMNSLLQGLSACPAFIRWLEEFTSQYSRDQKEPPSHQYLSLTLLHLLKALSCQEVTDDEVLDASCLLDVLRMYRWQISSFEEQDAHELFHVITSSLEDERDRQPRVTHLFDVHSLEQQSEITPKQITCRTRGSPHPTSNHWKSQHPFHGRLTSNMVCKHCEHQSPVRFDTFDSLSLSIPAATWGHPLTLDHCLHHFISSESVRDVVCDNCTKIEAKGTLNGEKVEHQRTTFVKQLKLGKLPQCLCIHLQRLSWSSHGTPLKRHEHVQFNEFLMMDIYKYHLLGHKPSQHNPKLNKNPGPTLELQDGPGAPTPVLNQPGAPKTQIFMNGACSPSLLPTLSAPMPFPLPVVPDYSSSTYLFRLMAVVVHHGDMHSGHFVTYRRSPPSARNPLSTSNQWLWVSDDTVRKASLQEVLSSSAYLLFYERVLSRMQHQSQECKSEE

[6] = target: Ubiquitin carboxyl-terminal hydrolase isozyme L1 (Homo sapiens) (UniProt P09936); test: Inhibition of UCHL1 in human HEK293 cells using HA-Ub-VME as substrate at 0.1 to 10 uM incubated for 1 hr by immunoblotting analysis; format: cell-based; details: dose 0.1-10 µM
Outline: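 Near-confluent HEK293 cells treated with compound in medium for 1 h at 37 °C, lysed in Tris/NP-40/CHAPS buffer with benzonase. Lysate (20 µg) reacted with HA-Ahx-Ahx-Ub-VME (0.5 µg) 15 min at room temperature, boiled 5 min at 95 °C in SDS loading buffer with BME, SDS-PAGE and immunoblot.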

[7] = target: Ubiquitin carboxyl-terminal hydrolase isozyme L1 (Homo sapiens) (UniProt P09936); test: Binding affinity to UCHL1 in human HEK293 cells assessed as fold change at 30 nM incubated for 3 to 18 hrs by LFQ-chemical proteomics analysis; format: cell-based; details: time 3-18 hrs
Outline: (§3)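 HEK293 cells exposed to alkyne ABP or DMSO for 3, 6 or 18 h, washed, lysed in PBS/1% Triton X-100/0.1% SDS. Lysates (400 µg, biological triplicates) CuAAC-ligated to AzRB (100 µM, CuSO4 1 mM, TCEP 1 mM, TBTA 100 µM, 1 h RT). NeutrAvidin enrichment, on-bead TCEP/CAA reduction-alkylation, overnight trypsin digest at 37 °C, LC-MS/MS label-free quantification. Two-sample t-test against DMSO (n=3, permutation FDR 0.01, S0=1).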

[8] = target: Ubiquitin carboxyl-terminal hydrolase isozyme L1 (Homo sapiens) (UniProt P09936); test: Binding affinity to UCHL1 in human HEK293 cells assessed as fold change at 130 nM incubated for 3 to 6 hrs by LFQ-chemical proteomics analysis; format: cell-based; details: time 3-6 hrs; outline: as §3
[9] = target: T3, Aldehyde dehydrogenase, mitochondrial (Homo sapiens) (UniProt P05091); test: Binding affinity to ALDH2 in human HEK293 cells assessed as fold change at 130 nM incubated for 3 to 6 hrs by LFQ-chemical proteomics analysis; format: cell-based; details: time 3-6 hrs; outline: as §3
T3 sequence (whole entry): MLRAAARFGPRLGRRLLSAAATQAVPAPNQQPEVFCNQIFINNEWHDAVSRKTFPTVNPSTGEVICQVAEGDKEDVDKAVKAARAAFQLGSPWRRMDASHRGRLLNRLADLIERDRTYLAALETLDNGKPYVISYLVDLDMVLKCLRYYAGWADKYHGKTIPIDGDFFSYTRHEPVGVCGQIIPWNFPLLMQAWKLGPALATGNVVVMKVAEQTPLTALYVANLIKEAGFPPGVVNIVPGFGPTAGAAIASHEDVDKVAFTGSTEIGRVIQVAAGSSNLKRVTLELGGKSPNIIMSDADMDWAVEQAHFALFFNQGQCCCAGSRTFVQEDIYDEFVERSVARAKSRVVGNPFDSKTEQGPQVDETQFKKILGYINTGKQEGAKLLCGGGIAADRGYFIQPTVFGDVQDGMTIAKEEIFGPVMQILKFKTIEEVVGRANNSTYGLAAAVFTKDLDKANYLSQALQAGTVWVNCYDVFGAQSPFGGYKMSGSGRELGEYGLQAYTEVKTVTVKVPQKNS

[10] = target: Ubiquitin carboxyl-terminal hydrolase isozyme L1 (Homo sapiens) (UniProt P09936); test: Binding affinity to UCHL1 in human HEK293 cells at 31 nM by TAMRA labelled pulldown based In-gel fluorescence analysis; format: cell-based
Outline: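 HEK293 cells treated with ABP; lysate (150 µg) CuAAC-ligated to AzTB, precipitated, resuspended. 100 µg incubated with streptavidin magnetic beads 2 h RT, washed with 0.2% SDS/PBS, eluted by boiling 10 min at 95 °C. Eluates run on SDS-PAGE and read by TAMRA in-gel fluorescence or by immunoblot on nitrocellulose with HRP chemiluminescence.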

Chain of Ubiquitin carboxyl-terminal hydrolase isozyme L1 (Homo sapiens) (P09936 whole entry, looked up): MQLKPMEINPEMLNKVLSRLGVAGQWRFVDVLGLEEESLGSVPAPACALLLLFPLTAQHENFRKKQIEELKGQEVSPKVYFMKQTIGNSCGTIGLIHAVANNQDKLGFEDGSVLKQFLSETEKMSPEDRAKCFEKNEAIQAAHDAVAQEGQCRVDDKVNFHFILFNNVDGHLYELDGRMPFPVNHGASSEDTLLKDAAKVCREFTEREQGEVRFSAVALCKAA
Chain of 4-trimethylaminobutyraldehyde dehydrogenase (Homo sapiens) (P49189 whole entry): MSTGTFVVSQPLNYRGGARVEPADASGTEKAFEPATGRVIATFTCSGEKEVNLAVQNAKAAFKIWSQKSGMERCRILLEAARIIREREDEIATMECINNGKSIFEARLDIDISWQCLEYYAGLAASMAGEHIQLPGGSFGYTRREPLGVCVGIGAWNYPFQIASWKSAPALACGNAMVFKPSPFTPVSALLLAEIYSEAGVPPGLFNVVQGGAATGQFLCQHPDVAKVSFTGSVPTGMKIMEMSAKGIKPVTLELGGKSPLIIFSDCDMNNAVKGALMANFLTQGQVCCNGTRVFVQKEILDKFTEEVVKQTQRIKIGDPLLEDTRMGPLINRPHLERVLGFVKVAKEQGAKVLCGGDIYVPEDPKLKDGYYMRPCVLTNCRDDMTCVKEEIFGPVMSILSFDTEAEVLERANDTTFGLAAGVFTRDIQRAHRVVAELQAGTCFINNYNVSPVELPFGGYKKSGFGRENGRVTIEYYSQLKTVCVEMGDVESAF

N#CN1CC[C@H](C(=O)Nc2ncc(-c3ccccc3)s2)C1
active: Activity [1] Dde | inhibition [2] Dde | inhibition [3] Dde | Activity [4] Dde | inhibition [5] | inhibition [6]

C#Cc1ccc(-c2cnc(NC(=O)[C@H]3CCN(C#N)C3)s2)cc1
> 16: fold change (FC) [7]
active: inhibition [5] | Activity [10] | inhibition [6]
> 64: fold change (FC) [8] | fold change (FC) [9]
